Key:
[1] = system: NCI-H661; assay: Antiproliferative activity against human NCI-H661 cells after 72 hrs by MTT assay; type: functional; conditions: NCI-H661, 72 h
In short: (§1)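 Cells were exposed to a range of concentrations for 72 h. Compounds came from 20 mM stocks in 100% DMSO. Cells were then given MEM with 0.4 mg/mL MTT for 2 h, and formazan was read at 570 nm. GI50 was taken from percentage conversion relative to mock-treated controls and reported as mean SD of three independent experiments.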

[2] = system: MT2; assay: Antiproliferative activity against human MT2 cells after 72 hrs by MTT assay; type: functional; conditions: MT2, 72 h; in short: as §1
[3] = Antiproliferative activity against human NPC-TW01 cells after 72 hrs by MTT assay; type: functional; conditions: NPC-TW01, 72 h; in short: as §1
[4] = Cell cycle arrest in human NPC-TW01 cells assessed as accumulation at G0/G1 phase at 30 uM after 24 hrs by flow cytometry; type: functional, cell-based
In short: (§2)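 Time course in exponentially growing cells at two concentrations, sampled at the indicated times. Controls were kept in complete medium with 0.3% DMSO for the same periods. Cells were fixed, RNase-treated and stained. DNA content was read on a FACScan flow cytometer, and the percentage of cells in sub-G1, G0/G1, S and G2/M was determined.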

[5] = Cell cycle arrest in human NPC-TW01 cells assessed as accumulation at sub-G1 phase at 60 uM after 24 hrs by flow cytometry; type: functional, cell-based; in short: as §2
[6] = Cell cycle arrest in human NPC-TW01 cells assessed as accumulation at G2/M phase at 10.5 uM after 72 hrs by flow cytometry; type: functional, cell-based
In short: (§3)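 Exponentially growing cells were treated for 72 h. Controls received complete medium with 0.5% DMSO for 72 h. Cells were fixed, incubated with RNase and stained. DNA content was measured on a FACScan flow cytometer, and the percentage of cells in each cell-cycle phase was determined.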

[7] = Cell cycle arrest in human NPC-TW01 cells assessed as accumulation at sub-G1 phase at 60 uM after 72 hrs by flow cytometry; type: functional, cell-based; in short: as §2
[8] = Cell cycle arrest in human NPC-TW01 cells assessed as accumulation at S phase at 60 uM after 48 hrs by flow cytometry; type: functional, cell-based; in short: as §2
[9] = Cell cycle arrest in human NPC-TW01 cells assessed as accumulation at G0/G1 phase at 30 uM after 72 hrs by flow cytometry; type: functional, cell-based; in short: as §2
[10] = Cell cycle arrest in human NPC-TW01 cells assessed as accumulation at G2/M phase at 30 uM after 24 hrs by flow cytometry; type: functional, cell-based; in short: as §2
[11] = Cell cycle arrest in human NPC-TW01 cells assessed as accumulation at sub-G1 phase at 30 uM after 96 hrs by flow cytometry; type: functional, cell-based; in short: as §2
[12] = Cell cycle arrest in human NPC-TW01 cells assessed as accumulation at S phase at 30 uM after 96 hrs by flow cytometry; type: functional, cell-based; in short: as §2
[13] = Cell cycle arrest in human NPC-TW01 cells assessed as accumulation at G0/G1 phase at 60 uM after 48 hrs by flow cytometry; type: functional, cell-based; in short: as §2
[14] = Cell cycle arrest in human NPC-TW01 cells assessed as accumulation at sub-G1 phase at 10.5 uM after 72 hrs by flow cytometry; type: functional, cell-based; in short: as §3
[15] = Cell cycle arrest in human NPC-TW01 cells assessed as accumulation at G2/M phase at 30 uM after 48 hrs by flow cytometry; type: functional, cell-based; in short: as §2
[16] = Cell cycle arrest in human NPC-TW01 cells assessed as accumulation at S phase at 60 uM after 72 hrs by flow cytometry; type: functional, cell-based; in short: as §2
[17] = Cell cycle arrest in human NPC-TW01 cells assessed as accumulation at sub-G1 phase at 30 uM after 72 hrs by flow cytometry; type: functional, cell-based; in short: as §2
[18] = Cell cycle arrest in human NPC-TW01 cells assessed as accumulation at G2/M phase at 60 uM after 72 hrs by flow cytometry; type: functional, cell-based; in short: as §2
[19] = Cell cycle arrest in human NPC-TW01 cells assessed as accumulation at G0/G1 phase at 60 uM after 96 hrs by flow cytometry; type: functional, cell-based; in short: as §2
[20] = Cell cycle arrest in human NPC-TW01 cells assessed as accumulation at S phase at 60 uM after 96 hrs by flow cytometry; type: functional, cell-based; in short: as §2
[21] = Cell cycle arrest in human NPC-TW01 cells assessed as accumulation at S phase at 30 uM after 48 hrs by flow cytometry; type: functional, cell-based; in short: as §2
[22] = Cell cycle arrest in human NPC-TW01 cells assessed as accumulation at G0/G1 phase at 30 uM after 96 hrs by flow cytometry; type: functional, cell-based; in short: as §2
[23] = Cell cycle arrest in human NPC-TW01 cells assessed as accumulation at G0/G1 phase at 30 uM after 48 hrs by flow cytometry; type: functional, cell-based; in short: as §2
[24] = Cell cycle arrest in human NPC-TW01 cells assessed as accumulation at G2/M phase at 60 uM after 24 hrs by flow cytometry; type: functional, cell-based; in short: as §2
[25] = Cell cycle arrest in human NPC-TW01 cells assessed as accumulation at G0/G1 phase at 60 uM after 72 hrs by flow cytometry; type: functional, cell-based; in short: as §2
[26] = Cell cycle arrest in human NPC-TW01 cells assessed as accumulation at G2/M phase at 60 uM after 48 hrs by flow cytometry; type: functional, cell-based; in short: as §2
[27] = Cell cycle arrest in human NPC-TW01 cells assessed as accumulation at G0/G1 phase at 60 uM after 24 hrs by flow cytometry; type: functional, cell-based; in short: as §2
[28] = Cell cycle arrest in human NPC-TW01 cells assessed as accumulation at S phase at 10.5 uM after 72 hrs by flow cytometry; type: functional, cell-based; in short: as §3
[29] = Cell cycle arrest in human NPC-TW01 cells assessed as accumulation at sub-G1 phase at 60 uM after 48 hrs by flow cytometry; type: functional, cell-based; in short: as §2
[30] = Cell cycle arrest in human NPC-TW01 cells assessed as accumulation at S phase at 30 uM after 72 hrs by flow cytometry; type: functional, cell-based; in short: as §2
[31] = Cell cycle arrest in human NPC-TW01 cells assessed as accumulation at sub-G1 phase at 30 uM after 24 hrs by flow cytometry; type: functional, cell-based; in short: as §2
[32] = Cell cycle arrest in human NPC-TW01 cells assessed as accumulation at sub-G1 phase at 30 uM after 48 hrs by flow cytometry; type: functional, cell-based; in short: as §2
[33] = Cell cycle arrest in human NPC-TW01 cells assessed as accumulation at G2/M phase at 60 uM after 96 hrs by flow cytometry; type: functional, cell-based; in short: as §2
[34] = Cell cycle arrest in human NPC-TW01 cells assessed as accumulation at S phase at 60 uM after 24 hrs by flow cytometry; type: functional, cell-based; in short: as §2
[35] = Cell cycle arrest in human NPC-TW01 cells assessed as accumulation at G2/M phase at 30 uM after 96 hrs by flow cytometry; type: functional, cell-based; in short: as §2
[36] = Cell cycle arrest in human NPC-TW01 cells assessed as accumulation at G2/M phase at 30 uM after 72 hrs by flow cytometry; type: functional, cell-based; in short: as §2
[37] = Cell cycle arrest in human NPC-TW01 cells assessed as accumulation at sub-G1 phase at 60 uM after 96 hrs by flow cytometry; type: functional, cell-based; in short: as §2
[38] = Cell cycle arrest in human NPC-TW01 cells assessed as accumulation at S phase at 30 uM after 24 hrs by flow cytometry; type: functional, cell-based; in short: as §2
[39] = Cell cycle arrest in human NPC-TW01 cells assessed as accumulation at G0/G1 phase at 48.0 uM after 72 hrs by flow cytometry; type: functional, cell-based; in short: as §3
[40] = Cell cycle arrest in human NPC-TW01 cells assessed as accumulation at S phase at 48.0 uM after 72 hrs by flow cytometry; type: functional, cell-based; in short: as §3
[41] = Cell cycle arrest in human NPC-TW01 cells assessed as accumulation at sub-G1 phase at 48.0 uM after 72 hrs by flow cytometry; type: functional, cell-based; in short: as §3
[42] = Cell cycle arrest in human NPC-TW01 cells assessed as accumulation at G2/M phase at 48.0 uM after 72 hrs by flow cytometry; type: functional, cell-based; in short: as §3
[43] = Cell cycle arrest in human NPC-TW01 cells assessed as accumulation at sub-G1 phase at 6.0 uM after 72 hrs by flow cytometry; type: functional, cell-based; in short: as §3
[44] = Cell cycle arrest in human NPC-TW01 cells assessed as accumulation at G0/G1 phase at 6.0 uM after 72 hrs by flow cytometry; type: functional, cell-based; in short: as §3
[45] = Cell cycle arrest in human NPC-TW01 cells assessed as accumulation at G2/M phase at 6.0 uM after 72 hrs by flow cytometry; type: functional, cell-based; in short: as §3
[46] = Cell cycle arrest in human NPC-TW01 cells assessed as accumulation at S phase at 6.0 uM after 72 hrs by flow cytometry; type: functional, cell-based; in short: as §3

COc1ccc(NC(=O)COc2c(-c3ccccc3)oc3ccccc3c2=O)cc1
GI50 [1]: 6.74 µM
GI50 [2]: > 10 µM
GI50 [3]: 5.48 µM

O=C(COc1ccc2oc(-c3ccccc3)cc(=O)c2c1)Nc1ccccc1
GI50 [1]: 5.6 µM
GI50 [2]: 1.43 µM
GI50 [3]: 1.26 µM

O=C(COc1ccc2c(=O)cc(-c3ccccc3)oc2c1)Nc1ccc(-c2ccccc2)cc1
GI50 [1]: 1.28 µM
GI50 [2]: 2.48 µM
GI50 [3]: 1.61 µM

O=C(COc1ccc2c(=O)c(-c3ccccc3)coc2c1)Nc1ccccc1
GI50 [1]: > 10 µM
GI50 [2]: > 10 µM
GI50 [3]: > 10 µM

O=C(COc1ccc2oc(-c3ccccc3)cc(=O)c2c1)Nc1ccc(F)cc1
Activity [4]: 52%
Activity [5]: 2.27%
Activity [6]: 5.2%
Activity [7]: 4.5%
GI50 [1]: 1.47 µM
Activity [8]: 18.4%
Activity [9]: 71%
Activity [10]: 17%
Activity [11]: 5.62%
Activity [12]: 15.1%
Activity [13]: 68.3%
Activity [14]: 4%
Activity [15]: 13.4%
Activity [16]: 15.7%
Activity [17]: 4.79%
Activity [18]: 6.64%
GI50 [2]: 0.47 µM
Activity [19]: 66.7%
Activity [20]: 12.8%
Activity [21]: 24.2%
Activity [22]: 70.7%
Activity [23]: 59.8%
Activity [24]: 19.8%
Activity [25]: 73.7%
Activity [26]: 10.5%
Activity [27]: 51.5%
Activity [28]: 13.6%
Activity [29]: 2.87%
Activity [30]: 14.7%
Activity [31]: 3.45%
Activity [32]: 2.59%
Activity [33]: 7.78%
Activity [34]: 26.4%
Activity [35]: 8.6%
Activity [36]: 9.47%
Activity [37]: 12.7%
Activity [38]: 27.6%
GI50 [3]: 0.74 µM

O=C(COc1ccc2c(=O)cc(-c3ccccc3)oc2c1)Nc1ccc2ccccc2c1
GI50 [1]: > 10 µM
GI50 [2]: > 10 µM
GI50 [3]: > 10 µM

O=C(COc1ccc2c(=O)c(-c3ccccc3)coc2c1)Nc1ccc2ccccc2c1
GI50 [1]: > 10 µM
GI50 [2]: 7.68 µM
GI50 [3]: 1.37 µM

O=C(COc1ccc2c(=O)c(-c3ccccc3)coc2c1)Nc1ccc(F)cc1
GI50 [1]: > 10 µM
GI50 [2]: 2.5 µM
GI50 [3]: 0.55 µM

O=C(COc1ccc2oc(-c3ccccc3)cc(=O)c2c1)Nc1ccc2ccccc2c1
GI50 [1]: 6.71 µM
GI50 [2]: > 10 µM
GI50 [3]: 6.75 µM

O=C(COc1ccc2oc(-c3ccccc3)cc(=O)c2c1)Nc1ccc(-c2ccccc2)cc1
GI50 [1]: 9.71 µM
GI50 [2]: > 10 µM
GI50 [3]: 0.64 µM

O=C(COc1ccc2c(=O)cc(-c3ccccc3)oc2c1)Nc1ccccc1
GI50 [1]: > 10 µM
GI50 [2]: > 10 µM
GI50 [3]: > 10 µM

O=C(COc1c(-c2ccccc2)oc2ccccc2c1=O)Nc1ccccc1
GI50 [1]: > 10 µM
GI50 [2]: 6.72 µM
GI50 [3]: > 10 µM

COc1ccc(NC(=O)COc2ccc3c(=O)c(-c4ccccc4)coc3c2)cc1
GI50 [1]: 9.53 µM
GI50 [2]: 4.55 µM
GI50 [3]: 6.7 µM

O=C(COc1c(-c2ccccc2)oc2ccccc2c1=O)Nc1ccc(-c2ccccc2)cc1
GI50 [1]: > 10 µM
GI50 [2]: > 10 µM
GI50 [3]: > 10 µM

O=C(COc1c(-c2ccccc2)oc2ccccc2c1=O)Nc1ccc2ccccc2c1
GI50 [1]: 6.5 µM
GI50 [2]: > 10 µM
GI50 [3]: 6.52 µM

O=C(COc1c(-c2ccccc2)oc2ccccc2c1=O)Nc1ccc(F)cc1
GI50 [1]: > 10 µM
GI50 [2]: > 10 µM
GI50 [3]: 9.5 µM

COc1ccc(NC(=O)COc2ccc3c(=O)cc(-c4ccccc4)oc3c2)cc1
GI50 [1]: 5.5 µM
GI50 [2]: 6.7 µM
GI50 [3]: 5.97 µM

O=C(COc1ccc2c(=O)cc(-c3ccccc3)oc2c1)Nc1ccc(F)cc1
GI50 [1]: 5.77 µM
GI50 [2]: 6.41 µM
GI50 [3]: > 10 µM

COc1ccc(NC(=O)COc2ccc3oc(-c4ccccc4)cc(=O)c3c2)cc1
Activity [6]: 5.3%
GI50 [1]: 0.84 µM
Activity [14]: 3.3%
GI50 [2]: 3.01 µM
Activity [28]: 13.6%
GI50 [3]: 0.71 µM

COc1ccc(/C(COc2ccc3oc(-c4ccccc4)cc(=O)c3c2)=N/O)cc1
Activity [39]: 0.5%
Activity [40]: 27.5%
Activity [41]: 1.2%
Activity [42]: 70.8%

O=c1cc(-c2ccccc2)oc2ccc(OC/C(=N\O)c3ccc(F)cc3)cc12
Activity [43]: 1.7%
Activity [44]: 22.3%
Activity [45]: 42.8%
Activity [46]: 33.2%

O=C(COc1ccc2c(=O)c(-c3ccccc3)coc2c1)Nc1ccc(-c2ccccc2)cc1
GI50 [1]: > 10 µM
GI50 [2]: > 10 µM
GI50 [3]: 1.75 µM
